In experiment [1] the target is D(2) dopamine receptor (Rattus norvegicus, UniProt P61169). The experiment can be described thus: Displacement of [3H]spiperone from dopamine D2 receptor of rat striatal membranes. In kind it is cell membranes, Membrane. The procedure, abridged: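 IC50 from 5–10 compound concentrations, each in triplicate, taken as the concentration (nM) giving 50% inhibition of specific radioligand binding.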
(In a radioligand displacement assay an active substance lowers the binding of a labelled ligand.)

In experiment [2] the target is Sodium-dependent serotonin transporter (Rattus norvegicus, UniProt P31652). In words: Inhibition of [3H]5-HT re-uptake in rat synaptosomes. In kind it is subcellular, Brain.
Chain of Sodium-dependent serotonin transporter (P31652 whole entry): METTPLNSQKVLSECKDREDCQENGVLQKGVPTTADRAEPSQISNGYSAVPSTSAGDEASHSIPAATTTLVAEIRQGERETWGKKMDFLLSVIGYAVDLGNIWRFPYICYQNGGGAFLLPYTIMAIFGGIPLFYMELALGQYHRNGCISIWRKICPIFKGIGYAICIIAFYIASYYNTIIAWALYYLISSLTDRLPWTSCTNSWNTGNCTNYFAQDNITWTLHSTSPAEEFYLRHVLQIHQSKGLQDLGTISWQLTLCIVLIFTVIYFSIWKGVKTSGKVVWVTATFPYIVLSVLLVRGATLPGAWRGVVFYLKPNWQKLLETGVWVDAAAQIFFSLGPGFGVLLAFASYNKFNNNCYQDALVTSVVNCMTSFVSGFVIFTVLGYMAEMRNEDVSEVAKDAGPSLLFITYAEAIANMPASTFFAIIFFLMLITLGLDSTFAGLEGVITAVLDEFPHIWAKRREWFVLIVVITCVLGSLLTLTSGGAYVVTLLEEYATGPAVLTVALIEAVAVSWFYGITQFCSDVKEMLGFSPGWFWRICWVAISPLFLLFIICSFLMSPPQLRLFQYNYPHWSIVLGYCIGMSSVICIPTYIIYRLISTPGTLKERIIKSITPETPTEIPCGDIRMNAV
The target in experiment [3] is T1, 5-hydroxytryptamine receptor 1A (Rattus norvegicus, UniProt P19327).
T1 sequence (P19327 whole entry): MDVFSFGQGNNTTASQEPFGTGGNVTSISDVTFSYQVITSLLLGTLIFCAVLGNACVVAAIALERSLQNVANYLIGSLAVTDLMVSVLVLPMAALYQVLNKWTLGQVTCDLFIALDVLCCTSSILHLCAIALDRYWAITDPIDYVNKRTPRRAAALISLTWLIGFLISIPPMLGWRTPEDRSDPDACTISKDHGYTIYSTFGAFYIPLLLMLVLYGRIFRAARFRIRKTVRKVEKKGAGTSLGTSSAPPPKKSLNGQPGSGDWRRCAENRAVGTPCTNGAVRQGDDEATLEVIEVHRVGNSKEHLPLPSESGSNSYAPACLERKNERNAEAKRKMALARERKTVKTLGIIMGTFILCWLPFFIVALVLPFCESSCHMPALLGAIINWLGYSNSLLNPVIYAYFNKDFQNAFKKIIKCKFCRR
In words: Inhibition of 8-OH DPAT binding to rat hydroxytryptamine 1A receptor.

In experiment [4] the test system is Rattus norvegicus. The experiment can be described thus: Dose required to inhibit ultrasonic vocalisation on peroral administered. As to conditions: po, read-out: ID50 (the source's name). In kind it is functional. Summed up:
(§1)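 Rat ultrasonic vocalization test. In a priming session, up to 10 grid-floor shocks were given (1.8 mA, 0.3 s, 20 s apart). Rats not vocalizing on three consecutive trials were excluded. Next day, rats were tested 2 h after dosing: five shocks, then vocalization duration recorded over 3 min. ID50 (dose for half-maximal inhibition) came from dose–response curves.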

Experiment [5] deals with Rattus norvegicus. The experiment can be described thus: Dose required to inhibit ultrasonic vocalisation on subcutaneous administered. Format: functional. As to conditions: sc, read-out: ID50 (the source's name). The procedure, abridged: as §1

SMILES strings stand for the structures.

Chain of D(2) dopamine receptor (P61169 whole entry): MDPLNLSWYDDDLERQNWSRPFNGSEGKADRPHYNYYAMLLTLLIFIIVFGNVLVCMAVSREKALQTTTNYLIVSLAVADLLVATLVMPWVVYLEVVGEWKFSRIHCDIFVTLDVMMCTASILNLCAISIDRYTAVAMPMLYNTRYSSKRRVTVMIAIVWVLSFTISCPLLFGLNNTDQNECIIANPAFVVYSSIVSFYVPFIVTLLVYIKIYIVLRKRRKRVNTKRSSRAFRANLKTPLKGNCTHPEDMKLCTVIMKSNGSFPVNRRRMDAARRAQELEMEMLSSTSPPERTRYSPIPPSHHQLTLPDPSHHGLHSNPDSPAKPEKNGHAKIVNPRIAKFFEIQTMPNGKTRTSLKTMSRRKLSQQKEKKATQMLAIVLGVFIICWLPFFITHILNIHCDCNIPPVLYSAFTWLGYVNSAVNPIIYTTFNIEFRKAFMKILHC

With `COc1ccc(N2CCN(CCCCc3c[nH]c4ccc(C#N)cc34)CC2)cc1OC`, the IC50 – broadly, the concentration that inhibits the measured activity by half – was 40 nM in experiment [1], 0.3 nM in experiment [2] and 60 nM in experiment [3].

Take `N#Cc1ccc2[nH]cc(CCCCN3CCN(c4ccc5c(c4)CC(C(N)=O)O5)CC3)c2c1` (centres undefined): the IC50 in experiment [1] turned out to be 1400 nM; in experiment [2] it was 3.1 nM; in experiment [3] it was 3.2 nM.

Consider `N#Cc1ccc2[nH]cc(CCCCN3CCN(c4ccc5occc5c4)CC3)c2c1`, for which the IC50 came out at 8 nM in experiment [1], 3.9 nM in experiment [2] and 8.7 nM in experiment [3].

On to `N#Cc1ccc2[nH]cc(CCCCN3CCN(c4ccc5oc(C#N)cc5c4)CC3)c2c1`, for which the values for the 50% inhibitory concentration (IC50) in experiment [1], in experiment [2] and in experiment [3] were over 630 nM, 1 nM and 0.4 nM, respectively.

With `N#Cc1ccc2[nH]cc(CCCCN3CCN(c4ccc5c(c4)CCO5)CC3)c2c1`, the half-inhibitory concentration (IC50) came out at 13 nM in experiment [1], 1 nM in experiment [2] and 4 nM in experiment [3].

For `O/N=C/c1ccc2[nH]cc(CCCCN3CCN(c4ccc5c(c4)OCCO5)CC3)c2c1`, the results for the half-inhibitory concentration (IC50) in experiment [1], in experiment [2] and in experiment [3] were 9.4 nM, 5 nM and 0.4 nM, respectively.

Turning to `N#Cc1ccc2[nH]cc(CCCCN3CCN(c4ccc5sc(C(N)=O)cc5c4)CC3)c2c1`, the half-maximal inhibitory concentration (IC50) was determined as 0.3 nM in experiment [2] and 3.1 nM in experiment [3].

With `O=Cc1ccc2[nH]cc(CCCCN3CCN(c4ccc5c(c4)OCCO5)CC3)c2c1`, the IC50 in experiment [1] is under 100 nM; in experiment [2] it was 1 nM; in experiment [3], 0.7 nM.

Consider `COc1cc(C#N)ccc1N1CCN(CCCCc2c[nH]c3ccc(C#N)cc23)CC1`, for which the 50% inhibitory concentration (IC50) in experiment [1] was determined as 6 nM; in experiment [2], 4.1 nM; in experiment [3], 8 nM.

Turning to `N#Cc1ccc(N2CCN(CCCCc3c[nH]c4ccc(F)cc34)CC2)cc1`, the figures for the IC50 in experiment [1], in experiment [2] and in experiment [3] were over 100 nM, 2 nM and 40 nM, respectively.

For `N#Cc1ccc2[nH]cc(CCCCN3CCN(c4ccc5occc5c4C(N)=O)CC3)c2c1`, the half-maximal inhibitory concentration (IC50) in experiment [1] is 220 nM; in experiment [2], 5.5 nM; in experiment [3], 3.3 nM.

With `N#Cc1cc2cc(N3CCN(CCCCc4c[nH]c5ccc(F)cc45)CC3)ccc2o1`, the half-inhibitory concentration (IC50) in experiment [1] is over 100 nM; in experiment [2], 3 nM; in experiment [3], 5 nM.

`N#Cc1ccc(N2CCN(CCCCc3c[nH]c4ccc(C#N)cc34)CC2)cc1`: the IC50 in experiment [1] was 255 nM; in experiment [2] it was 1.3 nM; in experiment [3] it was 1.1 nM. Moreover, the ED50 in experiment [4] turned out to be 14 mg/kg.

For the compound `CCOCCOCCOc1cccc(N2CCN(CCCCc3c[nH]c4ccc(C#N)cc34)CC2)c1C#N`, the half-maximal inhibitory concentration (IC50) in experiment [1] turned out to be 28 nM; in experiment [2], 3.2 nM; in experiment [3] it was 2 nM.

With `N#Cc1ccc2[nH]cc(CCCCN3CCN(c4ccc(O)cc4)CC3)c2c1`, the figures for the IC50 in experiment [1], in experiment [2] and in experiment [3] were 35 nM, 0.5 nM and 6 nM, respectively.

In the case of `Fc1ccc2[nH]cc(CCCCN3CCN(c4ccc5c(c4)OCCO5)CC3)c2c1`, the IC50 in experiment [1] turned out to be 130 nM; in experiment [2] it was 1 nM; in experiment [3] it was 5 nM.

`N#Cc1ccc2[nH]cc(CCCCN3CCN(c4ccc(C(N)=O)cc4)CC3)c2c1`: the IC50 in experiment [1] was over 270 nM; in experiment [2] it was 0.6 nM; in experiment [3], 118 nM.

`COc1ccc2[nH]cc(CCCCN3CCN(c4ccc5c(c4)OCCO5)CC3)c2c1`: in experiment [2], the IC50 stood at 100 nM.

Turning to `N#Cc1ccc2[nH]cc(CCCCN3CCN(c4ccc(F)cc4)CC3)c2c1`, the figures for the ED50 in experiment [5] and in experiment [4] were 3 mg/kg and 7 mg/kg, respectively. Besides, the IC50 in experiment [1] was determined as 4.2 nM; in experiment [2] it was 1 nM.

Turning to `N#Cc1ccc2[nH]cc(CCCCN3CCN(c4ccc5c(c4)CCCO5)CC3)c2c1`, the IC50 is under 42 nM in experiment [1], 0.9 nM in experiment [2] and 5 nM in experiment [3].

Regarding `N#Cc1ccc2[nH]cc(CCCCN3CCN(c4cccc5cc(C(N)=O)oc45)CC3)c2c1`, the figures for the half-inhibitory concentration (IC50) in experiment [1], in experiment [2] and in experiment [3] were 39 nM, 2.6 nM and 1.9 nM, respectively.

Consider `Fc1ccc2[nH]cc(CCCCN3CCN(c4ccc5c(c4)OCO5)CC3)c2c1`, for which the half-inhibitory concentration (IC50) in experiment [1] was under 100 nM; in experiment [2], 1 nM; in experiment [3], 4 nM.

As for `N#Cc1ccc2[nH]cc(CCCCN3CCN(c4ccc5c(c4)OCO5)CC3)c2c1`, the ED50 in experiment [5] was 1 mg/kg; in experiment [4], 4 mg/kg. The half-inhibitory concentration (IC50) in experiment [1] worked out at 4.9 nM; in experiment [2], 0.6 nM; in experiment [3], 0.7 nM.

On to `O=C(O)c1ccc2[nH]cc(CCCCN3CCN(c4ccc5c(c4)OCCO5)CC3)c2c1`, for which the IC50 was over 100 nM in experiment [1] and 4 nM in experiment [3].

For the compound `N#Cc1ccc2[nH]cc(CCCCN3CCN(c4cccc5oc(C(N)=O)cc45)CC3)c2c1`, the results for the IC50 in experiment [1], in experiment [2] and in experiment [3] were 6.6 nM, 8.5 nM and 1.4 nM, respectively.

In the case of `N#Cc1ccc2[nH]cc(CCCCN3CCN(c4ccccc4)CC3)c2c1`, the IC50 in experiment [1] was determined as 3.8 nM; in experiment [2] it was 1 nM; in experiment [3] it was 400 nM.

For `COC(=O)c1ccc2[nH]cc(CCCCN3CCN(c4ccc5c(c4)OCCO5)CC3)c2c1`, the results for the IC50 in experiment [1], in experiment [2] and in experiment [3] were under 100 nM, 50 nM and 0.6 nM, respectively.

For `N#Cc1ccc2[nH]cc(CCCCN3CCN(c4ccc5nsnc5c4)CC3)c2c1`, in experiment [5], the ED50 was 3 mg/kg. In addition, the half-maximal inhibitory concentration (IC50) in experiment [1] stood at 31 nM; in experiment [2], 3.1 nM; in experiment [3], 2 nM.

Take `N#Cc1ccc2[nH]cc(CCCCN3CCN(c4cc(F)c(C#N)c(F)c4)CC3)c2c1`: the IC50 in experiment [2] came out at 5.4 nM; in experiment [3], 36 nM.

Turning to `N#Cc1ccc2[nH]cc(CCCCN3CCN(c4ccc5c(c4)OCCO5)CC3)c2c1`, the IC50 in experiment [1] was determined as 5.6 nM; in experiment [2] it was 0.4 nM; in experiment [3], 1 nM.

For `N#Cc1ccc2[nH]cc(CCCCN3CCN(c4ccccc4C(N)=O)CC3)c2c1`, the IC50 in experiment [1] came out at 47 nM; in experiment [2], 16 nM; in experiment [3], 6.4 nM.

Turning to `COc1ccc(N2CCN(CCCCc3c[nH]c4ccc(C#N)cc34)CC2)cc1`, the IC50 in experiment [1] was found to be 46 nM; in experiment [2] it was 0.5 nM; in experiment [3] it was 1 nM.

On to `N#Cc1ccc2[nH]cc(CCCCN3CCN(c4ccc5[nH]ccc5c4)CC3)c2c1`, for which the IC50 is 5.7 nM in experiment [1], 2.4 nM in experiment [2] and 1.6 nM in experiment [3].

In the case of `N#Cc1ccc2[nH]cc(CCCCN3CCN(c4c(C#N)cccc4C#N)CC3)c2c1`, the 50% inhibitory concentration (IC50) in experiment [1] was under 100 nM; in experiment [2], 2 nM; in experiment [3], 40 nM.

Take `O=c1ccc2cc(N3CCN(CCCCc4c[nH]c5ccc(F)cc45)CC3)ccc2o1`: the half-maximal inhibitory concentration (IC50) in experiment [1] is over 100 nM; in experiment [2], 0.9 nM; in experiment [3] it was 0.7 nM.

As to `N#Cc1ccc2[nH]cc(CCCCN3CCN(c4cccc5nsnc45)CC3)c2c1`, the half-inhibitory concentration (IC50) in experiment [1] turned out to be 1.4 nM; in experiment [2], 1.5 nM; in experiment [3] it was 1 nM.

For the compound `NC(=O)c1cc2cc(N3CCN(CCCCc4c[nH]c5ccc(F)cc45)CC3)ccc2o1`, the IC50 is over 100 nM in experiment [1], 0.3 nM in experiment [2] and 3 nM in experiment [3].

As for `Clc1ccc2[nH]cc(CCCCN3CCN(c4ccc5c(c4)OCCO5)CC3)c2c1`, the IC50 in experiment [1] was over 100 nM; in experiment [2], 20 nM; in experiment [3], 40 nM.

With `Oc1ccc2[nH]cc(CCCCN3CCN(c4ccc5c(c4)OCCO5)CC3)c2c1`, the 50% inhibitory concentration (IC50) was 77 nM in experiment [1], 0.5 nM in experiment [2] and 0.2 nM in experiment [3].

As for `N#Cc1ccc2[nH]cc(CCCCN3CCN(c4ccc(O)c(C#N)c4)CC3)c2c1`, the IC50 was found to be 43 nM in experiment [1], 0.8 nM in experiment [2] and 400 nM in experiment [3].

The compound `NC(=O)c1ccc2[nH]cc(CCCCN3CCN(c4ccc5c(c4)OCCO5)CC3)c2c1` showed a half-maximal inhibitory concentration (IC50) in experiment [2] of 60 nM.

On to `c1ccc2c(CCCCN3CCN(c4ccc5c(c4)OCCO5)CC3)c[nH]c2c1`, for which the figures for the half-maximal inhibitory concentration (IC50) in experiment [1], in experiment [2] and in experiment [3] were over 100 nM, 10 nM and 8 nM, respectively.

On to `N#Cc1ccc2[nH]cc(CCCCN3CCN(c4ccc(C#N)c(C#N)c4)CC3)c2c1`, for which the results for the 50% inhibitory concentration (IC50) in experiment [2] and in experiment [3] were 2 nM and 12 nM, respectively.

Regarding `COc1cc(N2CCN(CCCCc3c[nH]c4ccc(C#N)cc34)CC2)ccc1C#N`, the IC50 in experiment [2] was 3.4 nM; in experiment [3], 14 nM.

As for `N#Cc1ccc2[nH]cc(CCCCN3CCN(c4ccc5[nH]c(C(N)=O)cc5c4)CC3)c2c1`, the IC50 in experiment [1] came to 140 nM; in experiment [2], 2 nM; in experiment [3] it was 14 nM.

As to `COc1ccc(Cl)cc1N1CCN(CCCCc2c[nH]c3ccc(C#N)cc23)CC1`, the results for the IC50 in experiment [2] and in experiment [3] were 6.8 nM and 30 nM, respectively.

Turning to `COc1ccccc1N1CCN(CCCCc2c[nH]c3ccc(C#N)cc23)CC1`, the IC50 in experiment [1] stood at 0.7 nM; in experiment [2], 3 nM; in experiment [3] it was 1 nM.

With `COc1cccc(N2CCN(CCCCc3c[nH]c4ccc(C#N)cc34)CC2)c1C#N`, the results for the half-inhibitory concentration (IC50) in experiment [1], in experiment [2] and in experiment [3] were 1.4 nM, 3.9 nM and 5.6 nM, respectively.
